Results published in ChEMBL document CHEMBL1123365, “Synthesis and opioid antagonist potencies of naltrexamine bivalent ligands with conformationally restricted spacers” (1986).

What was measured:
Cavia porcellus [1] = species: Cavia porcellus; assay: Compound was tested for its antagonistic activity with morphine on the electrically stimulated guinea pig ileal longitudinal muscle (GPI).; assay type: functional, Muscle tissue
Outline: (§1)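 Guinea pig ileal longitudinal muscle (GPI) strip. Each ligand at 5 nM was incubated with the tissue for 30 min before a morphine (μ-selective) concentration-response curve was run. The IC50 ratio is the morphine IC50 with antagonist divided by the control IC50 in the same preparation. Relative potency is the ratio relative to the monovalent reference ligand. Mean ± SE of three determinations.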

[2] = Ratio of IC50 of compound in presence of ethylketazocine (EK) on the electrically stimulated guinea pig ileal longitudinal muscle (GPI) to that of IC50 of control value; assay type: functional
Outline: (§2)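 Guinea pig ileal longitudinal muscle (GPI) strip. Ligand at 5 nM was preincubated with the tissue for 30 min, then an ethylketazocine (κ-selective) concentration-response curve was run. The IC50 ratio is the EK IC50 with antagonist over the control EK IC50 in the same GPI preparation. Relative potency is expressed against the monovalent reference ligand. Mean ± SE, n = 3.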

[3] = Ratio of IC50 of compound in presence of morphine on the electrically stimulated guinea pig ileal longitudinal muscle (GPI) to that of IC50 of control value; assay type: functional; outline: as §1
Cavia porcellus [4] = species: Cavia porcellus; assay: Compound was tested for its antagonistic activity with ethylketazocine (EK) activity on the electrically stimulated guinea pig ileal longitudinal muscle (GPI).; assay type: functional, Muscle tissue; outline: as §2

Structure (SMILES) | Relative potency (Cavia porcellus [1]) | Ratio [2] | Ratio [3] | Relative potency (Cavia porcellus [4])
O=C(/C=C/C(=O)NCC(=O)NC1CCC2(O)C3Cc4ccc(O)c5c4C2(CCN3CC2CC2)C1O5)NCC(=O)NC1CCC2(O)C3Cc4ccc(O)c5c4C2(CCN3CC2CC2)C1O5 (stereo not given) | 3.6 | 6.6 | 8.2 | 
O=C(/C=C/C(=O)NCC(=O)NCC(=O)NCC(=O)NCC(=O)NC1CCC2(O)C3Cc4ccc(O)c5c4C2(CCN3CC2CC2)C1O5)NCC(=O)NCC(=O)NCC(=O)NCC(=O)NC1CCC2(O)C3Cc4ccc(O)c5c4C2(CCN3CC2CC2)C1O5 (stereo not given) | 9.9 | 3.3 | 22.7 | 2.2
O=C(/C=C/C(=O)NC1CCC2(O)C3Cc4ccc(O)c5c4C2(CCN3CC2CC2)C1O5)NC1CCC2(O)C3Cc4ccc(O)c5c4C2(CCN3CC2CC2)C1O5 (stereo not given) | 2.1 | 3.4 | 4.8 | 2.3
O=C(/C=C/C(=O)NCC(=O)NCC(=O)NC1CCC2(O)C3Cc4ccc(O)c5c4C2(CCN3CC2CC2)C1O5)NCC(=O)NCC(=O)NC1CCC2(O)C3Cc4ccc(O)c5c4C2(CCN3CC2CC2)C1O5 (stereo not given) | 43 | 19.6 | 100 | 13.1
